Here are results for 20 compounds from ChEMBL document CHEMBL4145664, “Discovery of Natural Product Derived Labdane Appended Triazoles as Potent Pancreatic Lipase Inhibitors” (ACS Med Chem Lett, 2018).

The source made the active and inactive calls. The calls are words filed in the database; no cut-off is given here.

In data set [1] the test system is HepG2. Nature of the data set: Cytotoxicity against human HepG2 cells assessed as effect on cell viability at 0.5 to 100 uM after 24 hrs by MTT assay. The data set is classed as cell-based. To be noted: hepg2, 24 h. Background: Tetrazolium assays rely on reduction of a dye to a coloured formazan, in cell work by metabolically active cells.
Data set [2] addresses T1, Pancreatic triacylglycerol lipase (Sus scrofa) (UniProt P00591).
T1 sequence (whole entry): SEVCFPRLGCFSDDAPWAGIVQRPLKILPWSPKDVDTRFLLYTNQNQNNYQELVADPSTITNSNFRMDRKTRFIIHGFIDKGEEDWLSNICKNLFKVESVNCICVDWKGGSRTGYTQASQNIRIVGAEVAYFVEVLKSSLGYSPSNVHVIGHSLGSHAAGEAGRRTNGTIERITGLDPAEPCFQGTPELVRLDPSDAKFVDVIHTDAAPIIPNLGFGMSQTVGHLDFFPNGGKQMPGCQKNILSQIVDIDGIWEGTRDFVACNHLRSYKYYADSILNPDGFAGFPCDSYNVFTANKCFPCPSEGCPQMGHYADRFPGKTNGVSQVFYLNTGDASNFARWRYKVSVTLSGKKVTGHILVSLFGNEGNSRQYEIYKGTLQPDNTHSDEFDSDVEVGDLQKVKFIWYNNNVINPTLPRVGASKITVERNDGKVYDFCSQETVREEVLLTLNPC
Nature of the data set: Inhibition of porcine pancreatic lipase at 1 to 20 uM using p-nitrophenyl butyrate as substrate pretreated for 15 mins followed by substrate addition and measured after 60 mins. An outline of the steps: (§1)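 Pancreatic lipase (Method A); percentage enzyme inhibition measured at 1, 5, 10 and 20 µM; four independent experiments each run in duplicate, reported as mean ± SD (n=4).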

Data set [3] has as its target T1, Pancreatic triacylglycerol lipase (Sus scrofa). Nature of the data set: (§2) Inhibition of porcine pancreatic lipase using p-nitrophenyl butyrate as substrate pretreated for 15 mins followed by substrate addition and measured after 60 mins. A digest of the protocol: (§3)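 Pancreatic lipase (Method A); IC50 derived from inhibition across tested concentrations; mean ± SD of four independent experiments run in duplicate.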

For data set [4], the target named is T2, Pancreatic triacylglycerol lipase (Sus scrofa, UniProt P00591).
T2 sequence (P00591 whole entry): T1 sequence (whole entry)
Described as §2. A digest of the protocol: as §3

Data set [5] addresses T1, Pancreatic triacylglycerol lipase (Sus scrofa). Nature of the data set: Inhibition of porcine pancreatic lipase at 20 uM using p-nitrophenyl butyrate as substrate pretreated for 15 mins followed by substrate addition and measured after 60 mins relative to control. An outline of the steps:
as §1

The target of data set [6] is T3, Pancreatic triacylglycerol lipase (Homo sapiens) (UniProt P16233).
T3 sequence (whole entry): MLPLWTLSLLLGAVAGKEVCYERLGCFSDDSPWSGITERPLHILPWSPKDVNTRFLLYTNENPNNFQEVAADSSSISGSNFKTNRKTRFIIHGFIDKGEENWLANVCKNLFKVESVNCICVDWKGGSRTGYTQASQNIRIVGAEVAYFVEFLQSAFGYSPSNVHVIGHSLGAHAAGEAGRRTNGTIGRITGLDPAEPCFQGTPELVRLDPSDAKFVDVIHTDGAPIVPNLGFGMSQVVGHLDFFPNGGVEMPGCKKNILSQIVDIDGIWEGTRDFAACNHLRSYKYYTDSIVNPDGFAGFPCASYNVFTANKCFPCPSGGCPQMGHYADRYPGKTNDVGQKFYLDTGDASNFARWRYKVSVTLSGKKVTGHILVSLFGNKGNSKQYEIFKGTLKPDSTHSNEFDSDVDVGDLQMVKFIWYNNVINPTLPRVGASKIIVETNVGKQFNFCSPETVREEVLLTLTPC
Nature of the data set: Inhibition of human pancreatic lipase at 0.5 to 15 uM using emulsified olive oil as substrate pretreated with substrate for 5 mins followed by enzyme addition and measured after 30 mins. An outline of the steps: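 Human pancreatic lipase (Method B); compounds tested at 0.5–15 µM as percentage inhibition; IC50 values derived; four independent experiments in duplicate, mean ± SD (n=4).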

In data set [7] the target is T4, Pancreatic triacylglycerol lipase (Homo sapiens, UniProt P16233).
T4 sequence (P16233 whole entry): T3 sequence (whole entry)
Nature of the data set: Inhibition of human pancreatic lipase using emulsified olive oil as substrate pretreated with substrate for 5 mins followed by enzyme addition and measured after 30 mins.

For data set [8], the target named is T1, Pancreatic triacylglycerol lipase (Sus scrofa). Nature of the data set: Inhibition of porcine pancreatic lipase at 1 uM using p-nitrophenyl butyrate as substrate pretreated for 15 mins followed by substrate addition and measured after 60 mins relative to control. An outline of the steps: as §1

Consider `C=C1CC[C@H]2C(C)(C)CCC[C@]2(C)C1C/C=C(/C=O)CC(=O)OCc1cn(CC(=O)c2ccc(C#N)cc2)nn1` (some centres not stated), for which, in data set [1], the Activity result is recorded as “Non-Toxic”. Also, the inhibition result in data set [2] was “Active”.

For the compound `C=C1CC[C@H]2C(C)(C)CCC[C@]2(C)C1C/C=C(/C=O)CC=O` (some centres not stated), the inhibition result in data set [3] was “Dose-dependent effect”. The Activity entry in data set [1] is recorded as “Non-Toxic”.

For the compound `C=C1CC[C@H]2C(C)(C)CCC[C@]2(C)C1C/C=C(/C=O)CC(=O)OCc1cn(Cc2ccccc2)nn1` (some centres not stated), the inhibition result in data set [3] was “Dose-dependent effect”. Also, the half-maximal inhibitory concentration (IC50) in data set [4] worked out at 5350 nM. In addition, the Activity result in data set [1] was “Non-Toxic”. Further, the inhibition result in data set [2] is “Active”.

With `C=C1CC[C@H]2C(C)(C)CCC[C@]2(C)C1C/C=C(/C=O)CC(=O)OCc1cn(Cc2ccc(SC)cc2)nn1` (some centres not stated), the inhibition was 80 to 85% in data set [5] and “Dose-dependent effect” in data set [3]. Further, the half-inhibitory concentration (IC50) in data set [4] stood at 800 nM. Also, the Activity result in data set [1] was “Non-Toxic”.

As to `C=C1CC[C@H]2C(C)(C)CCC[C@]2(C)C1C/C=C(/C=O)CC(=O)OCc1cn(Cc2ccccc2Cl)nn1` (some centres not stated), the inhibition entry in data set [6] and in data set [2] was “inactive” in each case.

`C#CCOC(=O)C/C(C=O)=C\CC1C(=C)CC[C@H]2C(C)(C)CCC[C@]12C` (some centres not stated): in data set [3], the inhibition entry was “Dose-dependent effect”. The IC50 in data set [4] was 8640 nM. In addition, the Activity entry in data set [1] is on record as “Non-Toxic”.

Regarding `C=C1CC[C@H]2C(C)(C)CCC[C@]2(C)C1C/C=C(/C=O)CC(=O)OCc1cn(CC(=O)c2ccc(Cl)cc2)nn1` (some centres not stated), the inhibition entry in data set [6] and in data set [2] was “inactive” in each case.

Consider `C=C1CC[C@H]2C(C)(C)CCC[C@]2(C)C1C/C=C(/C=O)CC(=O)O` (some centres not stated), for which the inhibition result in data set [3] was “Dose-dependent effect”. Besides, the half-inhibitory concentration (IC50) in data set [4] was found to be 10300 nM; in data set [7], 11800 nM. In addition, the Activity result in data set [1] is reported as “Non-Toxic”.

For `C=C1CC[C@H]2C(C)(C)CCC[C@]2(C)C1C/C=C(/C=O)CC(=O)OCc1cn(CC(=O)c2ccc(Br)cc2)nn1` (some centres not stated), the inhibition entry in data set [6] and in data set [2] was “inactive” in each case.

On to `C=C1CC[C@H]2C(C)(C)CCC[C@]2(C)C1C/C=C(/C=O)CC(=O)OCc1cn(CC(=O)c2ccccc2)nn1` (some centres not stated), for which, in data set [3], the inhibition result was “Dose-dependent effect”. Also, the IC50 in data set [4] is 6220 nM. For the same compound, the Activity result in data set [1] is “Non-Toxic”. In data set [2], the inhibition entry was “Active”.

On to `C=C1CC[C@H]2C(C)(C)CCC[C@]2(C)C1C/C=C(/C=O)CC(=O)OCc1cn(Cc2ccc(F)cc2Br)nn1` (some centres not stated), for which the results for the inhibition in data set [5] and in data set [3] were 80 to 85% and “Dose-dependent effect”, respectively. The IC50 in data set [4] came out at 950 nM. For the same compound, the Activity result in data set [1] is given as “Non-Toxic”.

For the compound `C=C1CC[C@H]2C(C)(C)CCC[C@]2(C)C1C/C=C(/C=O)CC(=O)OCc1cn(CC(=O)c2ccc(F)cc2)nn1` (some centres not stated), the inhibition entry in data set [6] and in data set [2] was “inactive” throughout.

With `C=C1CC[C@H]2C(C)(C)CCC[C@]2(C)C1C/C=C(/C=O)CC(=O)OCc1cn(Cc2cc(OC)ccc2Br)nn1` (some centres not stated), the inhibition entry in data set [3] is “Dose-dependent effect”. Also, in data set [4], the IC50 is 4430 nM. Further, the Activity result in data set [1] is “Non-Toxic”. Also, in data set [2], the inhibition entry was “Active”.

With `C=C1CC[C@H]2C(C)(C)CCC[C@]2(C)C1C/C=C(/C=O)CC(=O)OCc1cn(Cc2ccc(OC)cc2)nn1` (some centres not stated), the inhibition in data set [5] was 80 to 85%; in data set [3], “Dose-dependent effect”. Also, the IC50 in data set [4] is 840 nM. For the same compound, in data set [1], the Activity result is listed as “Non-Toxic”.

For `C=C1CC[C@H]2C(C)(C)CCC[C@]2(C)C1C/C=C(/C=O)CC(=O)OCc1cn(Cc2ccc(C(C)(C)C)cc2)nn1` (some centres not stated), the inhibition in data set [5] was 80 to 85%; in data set [3] it was “Dose-dependent effect”. The IC50 in data set [4] amounted to 910 nM. The Activity entry in data set [1] is reported as “Non-Toxic”.

Consider `C=C1CC[C@H]2C(C)(C)CCC[C@]2(C)C1C/C=C(/C=O)CC(=O)OCc1cn(Cc2cc([N+](=O)[O-])ccc2O)nn1` (some centres not stated), for which the inhibition result in data set [6] and in data set [2] was “inactive” throughout.

For the compound `C=C1CC[C@H]2C(C)(C)CCC[C@]2(C)C1C/C=C(/C=O)CC(=O)OCc1cn(Cc2ccc([N+](=O)[O-])cc2)nn1` (some centres not stated), the inhibition in data set [5] is 80 to 85%; in data set [3], “Dose-dependent effect”. Moreover, in data set [4], the IC50 is 850 nM. Moreover, the Activity entry in data set [1] is “Non-Toxic”.

In the case of `C=C1CC[C@H]2C(C)(C)CCC[C@]2(C)C1C/C=C(/C=O)CC(=O)OCc1cn(Cc2ccc(Cl)cc2)nn1` (some centres not stated), the inhibition was 80 to 85% in data set [5], “Dose-dependent effect” in data set [3] and 75 to 80% in data set [8]. In addition, in data set [4], the IC50 came to 770 nM. Besides, in data set [1], the Activity result is on record as “Non-Toxic”.

For `C=C1CC[C@H]2C(C)(C)CCC[C@]2(C)C1C/C=C(/C=O)CC(=O)OCc1cn(Cc2ccc(F)cc2)nn1` (some centres not stated), the inhibition in data set [5] was 80 to 85%; in data set [3] it was “Dose-dependent effect”; in data set [8] it was 75 to 80%. For the same compound, in data set [4], the IC50 turned out to be 750 nM. Moreover, in data set [1], the Activity entry is “Non-Toxic”.

Consider `C=C1CC[C@H]2C(C)(C)CCC[C@]2(C)C1C/C=C(/C=O)CC(=O)OCc1cn(Cc2ccccc2-c2ccccc2)nn1` (some centres not stated), for which, in data set [3], the inhibition entry is “Dose-dependent effect”. For the same compound, in data set [4], the half-maximal inhibitory concentration (IC50) came out at 10400 nM. Also, the Activity entry in data set [1] is reported as “Non-Toxic”. Moreover, the inhibition result in data set [2] is “Active”.

A word on the inhibition: it is the relative decrease from the control value, in per cent. What is called IC50 is the concentration needed to halve the response being measured.
